Assay [1] deals with T1, Adrenergic receptor alpha-1 (Rattus norvegicus, UniProt P15823+P23944+P43140).
T1 sequence (P15823 whole entry): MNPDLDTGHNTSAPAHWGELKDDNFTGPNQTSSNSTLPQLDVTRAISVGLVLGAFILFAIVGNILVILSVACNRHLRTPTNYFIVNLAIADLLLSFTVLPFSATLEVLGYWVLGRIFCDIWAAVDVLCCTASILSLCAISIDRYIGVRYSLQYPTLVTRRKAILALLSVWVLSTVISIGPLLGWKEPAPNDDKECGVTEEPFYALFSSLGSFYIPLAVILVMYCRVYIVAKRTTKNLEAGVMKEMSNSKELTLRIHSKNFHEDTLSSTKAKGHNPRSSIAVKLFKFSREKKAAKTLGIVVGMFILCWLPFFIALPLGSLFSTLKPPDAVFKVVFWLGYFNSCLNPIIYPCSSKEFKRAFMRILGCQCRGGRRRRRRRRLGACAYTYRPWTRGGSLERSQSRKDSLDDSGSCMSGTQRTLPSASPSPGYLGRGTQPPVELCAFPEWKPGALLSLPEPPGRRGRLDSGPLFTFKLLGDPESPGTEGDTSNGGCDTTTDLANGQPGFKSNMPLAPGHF
T1 sequence (P23944 whole entry): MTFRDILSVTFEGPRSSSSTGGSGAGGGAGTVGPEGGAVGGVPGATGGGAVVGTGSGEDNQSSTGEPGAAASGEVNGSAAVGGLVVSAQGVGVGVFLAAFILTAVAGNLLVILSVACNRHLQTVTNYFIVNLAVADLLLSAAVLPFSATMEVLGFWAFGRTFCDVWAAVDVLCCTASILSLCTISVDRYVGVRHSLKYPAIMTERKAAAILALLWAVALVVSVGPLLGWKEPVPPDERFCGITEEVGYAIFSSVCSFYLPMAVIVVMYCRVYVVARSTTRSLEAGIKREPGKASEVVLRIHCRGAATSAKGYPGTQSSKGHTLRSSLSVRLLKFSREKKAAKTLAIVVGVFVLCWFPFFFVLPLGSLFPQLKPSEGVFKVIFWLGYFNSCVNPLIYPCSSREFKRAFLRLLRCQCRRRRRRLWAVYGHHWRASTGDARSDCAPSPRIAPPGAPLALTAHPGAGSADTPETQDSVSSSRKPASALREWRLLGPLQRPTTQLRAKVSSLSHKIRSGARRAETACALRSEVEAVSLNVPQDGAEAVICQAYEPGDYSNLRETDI
T1 sequence (P43140 whole entry): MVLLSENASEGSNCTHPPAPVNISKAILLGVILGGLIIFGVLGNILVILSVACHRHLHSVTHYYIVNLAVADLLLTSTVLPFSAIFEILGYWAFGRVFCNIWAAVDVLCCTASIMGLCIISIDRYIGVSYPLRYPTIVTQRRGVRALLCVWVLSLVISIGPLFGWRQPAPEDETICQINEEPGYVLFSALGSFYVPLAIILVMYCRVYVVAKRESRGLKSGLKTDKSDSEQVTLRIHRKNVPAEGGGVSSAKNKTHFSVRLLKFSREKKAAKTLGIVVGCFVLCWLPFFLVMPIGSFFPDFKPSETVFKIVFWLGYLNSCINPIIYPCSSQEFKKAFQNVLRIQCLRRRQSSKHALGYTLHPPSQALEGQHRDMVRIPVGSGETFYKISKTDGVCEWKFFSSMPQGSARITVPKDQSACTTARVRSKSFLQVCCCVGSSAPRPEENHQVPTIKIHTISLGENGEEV
Description: Displacement of [3H]prazosin from adrenoceptor alpha1 in Sprague-Dawley rat brain after 45 mins by scintillation counting. The procedure, abridged:
(§1)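 Crude P2 membranes from male Sprague–Dawley rat brain (250–280 g), 0.2–0.3 mg protein. Radioligand 1 nM: [3H]2BFI for I2, [3H]prazosin for α1, [3H]RX821002 for α2. Non-specific binding defined by 10 µM BU224 (I2), 10 µM phenylephrine (α1) or 10 µM rauwolscine (α2). 11 concentrations from 0.01 nM to 100 µM, triplicate, 45 min at RT. Filtration and scintillation counting; Ki by Cheng–Prusoff.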
(Displacement assays read how much labelled ligand stays bound in the presence of the test substance.)

Assay [2] in a line: Displacement of [3H]BFI from imidazoline I2 receptor in Sprague-Dawley rat brain membranes after 45 mins by scintillation counting. Type of assay: cell membranes, Membrane. The procedure, abridged:
as §1

The target of assay [3] is T2, Alpha-2A adrenergic receptor (Homo sapiens, UniProt P08913).
T2 sequence (P08913 whole entry): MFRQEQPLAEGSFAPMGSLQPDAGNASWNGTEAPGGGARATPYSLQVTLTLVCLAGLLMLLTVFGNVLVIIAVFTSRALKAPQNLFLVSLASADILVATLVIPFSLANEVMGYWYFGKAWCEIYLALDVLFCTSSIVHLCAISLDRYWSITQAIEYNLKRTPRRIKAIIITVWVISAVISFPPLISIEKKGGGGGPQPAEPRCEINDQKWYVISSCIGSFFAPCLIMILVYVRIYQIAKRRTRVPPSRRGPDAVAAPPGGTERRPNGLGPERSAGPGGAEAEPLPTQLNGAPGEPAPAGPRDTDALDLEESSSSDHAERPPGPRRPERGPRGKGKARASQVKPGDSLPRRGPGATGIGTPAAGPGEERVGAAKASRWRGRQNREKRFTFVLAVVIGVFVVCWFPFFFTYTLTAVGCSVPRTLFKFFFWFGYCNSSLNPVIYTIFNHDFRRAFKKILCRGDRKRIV
Kind of assay: Agonist activity at human adrenoceptor alpha2A expressed in CHOK1 cells assessed as stimulation of agonist-induced [35S]GTPgammaS binding by scintillation counting. Type of assay: functional, cell-based, CHO-K1. The procedure, abridged:
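Membranes from CHO-K1 cells stably expressing human α2A-adrenoceptor; 5 µg protein incubated with serial dilutions of agonist and 0.1 nM [35S]GTPγS in Tris buffer pH 7.4 with 1 µM GDP, MgCl2, NaCl, 30 min at RT. Filtered and counted by scintillation.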
In general terms: GTPγS resists hydrolysis and so accumulates on activated G proteins.

Assay [4] has as its target T3, Alpha-2A adrenergic receptor (Homo sapiens) (UniProt P08913).
T3 sequence (whole entry): T2 sequence (P08913 whole entry)
Description: Agonist activity at human adrenoceptor alpha2A expressed in CHOK1 cells assessed as stimulation of agonist-induced [35S]GTPgammaS binding by scintillation counting assay relative to noradrenaline. Particulars: CHO-K1. Type of assay: functional, cell-based. An outline of the steps: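 Membranes from CHO-K1 cells stably expressing human α2A-adrenoceptor; 5 µg protein incubated with serial dilutions of agonist and 0.1 nM [35S]GTPγS in Tris buffer pH 7.4 with 1 µM GDP, MgCl2, NaCl, 30 min at RT. Filtered and counted by scintillation. EC50 and intrinsic activity relative to noradrenaline; means from 3 independent experiments.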

Consider `Cl.Clc1cccc2cnn(CC3=NCCN3)c12`, for which the figures for the Ki in assay [1] and in assay [2] were 0.0141 µM and 0.554 µM, respectively. Besides, the EC50 (usually the concentration that produces a half-maximal response) in assay [3] worked out at 16.6 µM. The Emax (in general, the size of the effect at its maximum, as opposed to the concentration needed) in assay [4] was 7.4%.

As to `Cl.c1ccc2c(c1)cnn2CC1=NCCN1`, the inhibition constant (Ki) (usually the dissociation constant of the complex between target and ligand, obtained from inhibition or displacement) in assay [1] stood at 0.272 µM; in assay [2], 42.2 µM. Besides, the EC50 in assay [3] stood at 4.5 µM. Further, the Emax in assay [4] was determined as 6.3%.

In the case of `Cc1cccc2cnn(CC3=NCCN3)c12.Cl`, the values for the Ki in assay [1] and in assay [2] were 0.101 µM and 6.84 µM, respectively. In addition, in assay [3], the EC50 worked out at 17.4 µM. In addition, the maximum response (Emax) in assay [4] was 6.3%.

The values are drawn from ChEMBL document CHEMBL1926556, “Synthesis and biological activities of 2-[(heteroaryl)methyl]imidazolines” (Bioorg Med Chem, 2012).
